Values after ≈ are worked out from the molar mass of the structure shown.
Columns and labels:
Assay type in all cases: functional, cell-based; call rule not given here
HeLa = assay: Antitumor activity against human HeLa cells
Summary of the method: (§1)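 In vitro cytotoxicity against human carcinoma cell lines. Surviving fraction was plotted against drug concentration to give survival curves. IC50 was read from these curves as the dose reducing survival to 50%, in µg/ml.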

HCT-116 = assay: Antitumor activity against human HCT116 cells; summary of the method: as §1
MCF7 = assay: Antitumor activity against human MCF7 cells
Summary of the method: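 Human MCF-7 breast carcinoma cells treated in vitro across a range of drug concentrations. Surviving fraction plotted against concentration to give survival curves. IC50 (µg/ml), the dose that reduces survival to 50%, read from these curves. Doxorubicin served as reference drug.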

HepG2 = assay: Antitumor activity against human HepG2 cells; summary of the method: as §1
[1] = Homo sapiens, MCF7, read-out: IC50

Compound | IC50 (MCF7; [1]) | IC50 (MCF7; mcf7) | IC50 (HeLa) | IC50 (HCT-116) | IC50 (HepG2)
COc1c2c(cc3occc13)OC(C)(C)c1[se]nnc1-2 | 5.56 µg/mL (≈ 16.6 µM) |  | 6.02 µg/mL (≈ 18 µM) | 4.8 µg/mL (≈ 14.3 µM) | 11.5 µg/mL (≈ 34.3 µM)
COc1c(C(/C=C(\C)N2CCCC2)=C2C(=O)c3ccccc3C2=O)c(O)cc2occc12 | 15.5 µg/mL (≈ 36.1 µM) |  |  |  | 
COc1c2c(c(OC)c3occc13)OC(C)(C)c1[se]nnc1-2 | 15.8 µg/mL (≈ 43.3 µM) |  | 4.35 µg/mL (≈ 11.9 µM) | 4.65 µg/mL (≈ 12.7 µM) | 15.9 µg/mL (≈ 43.5 µM)
COc1c2occc2c(OC)c2c(C=C(C)N3CCCC3)c(C#N)c(=N)oc12 | 8.61 µg/mL (≈ 22.7 µM) |  | 5.11 µg/mL (≈ 13.5 µM) | 4.8 µg/mL (≈ 12.7 µM) | 10.9 µg/mL (≈ 28.7 µM)
CCC1(C)Oc2c(c(OC)c3ccoc3c2OC)-c2nn[se]c21 (stereo not drawn) | 12.7 µg/mL (≈ 33.5 µM) |  | 6.02 µg/mL (≈ 15.9 µM) | 8.92 µg/mL (≈ 23.5 µM) | 9.53 µg/mL (≈ 25.1 µM)
COc1c(C(/C=C(\C)N2CCCC2)=C2C(=O)c3ccccc3C2=O)c(O)c(OC)c2occc12 | 13.2 µg/mL (≈ 28.7 µM) |  |  |  | 
COc1c2c(c(OC)c3occc13)OC1(CCCCC1)c1[se]nnc1-2 | 15 µg/mL (≈ 37 µM) |  | 5.57 µg/mL (≈ 13.7 µM) | 4.19 µg/mL (≈ 10.3 µM) | 9.53 µg/mL (≈ 23.5 µM)
COc1c2c(cc3occc13)OC1(CCCCC1)c1[se]nnc1-2 | 16.5 µg/mL (≈ 44 µM) |  | 7.24 µg/mL (≈ 19.3 µM) | 3.89 µg/mL (≈ 10.4 µM) | 14.6 µg/mL (≈ 38.9 µM)
COc1c2occc2c(OC)c2c(C=C(C)N3CCCCC3)c(C#N)c(=N)oc12 |  | Not Active | 4.8 µg/mL (≈ 12.2 µM) | 4.34 µg/mL (≈ 11 µM) | 8.46 µg/mL (≈ 21.5 µM)
COc1cccc2c1C(=O)c1c(O)c3c(c(O)c1C2=O)C[C@@](O)(C(=O)CO)C[C@@H]3O[C@H]1C[C@H](N)[C@H](O)[C@H](C)O1 [DOXORUBICIN] |  |  | 4.19 µg/mL (≈ 7.71 µM) | 3.73 µg/mL (≈ 6.86 µM) | 3.73 µg/mL (≈ 6.86 µM)

Now from value to molecule, other results behind:

IC50 (MCF7; [1]) | IC50 (MCF7; mcf7) | Compound | IC50 (HeLa) | IC50 (HCT-116) | IC50 (HepG2)
10.6 µg/mL (≈ 28.4 µM) |  | COc1c2c(c(OC)c3occc13)OC1(CCCCC1)C/C2=N\NC(N)=O | 4.19 µg/mL (≈ 11.2 µM) | 4.04 µg/mL (≈ 10.8 µM) | 8.61 µg/mL (≈ 23.1 µM)
10.9 µg/mL (≈ 35.9 µM) |  | COc1c2c(cc3occc13)OC(C)(C)C/C2=N\NC(N)=O |  |  | 
13.9 µg/mL (≈ 40 µM) |  | CCC1(C)C/C(=N\NC(N)=O)c2c(c(OC)c3occc3c2OC)O1 (stereo not drawn) |  |  | 
14.9 µg/mL (≈ 41.6 µM) |  | COc1c2c(c(OC)c3occc13)OC1(CCCCC1)c1snnc1-2 |  |  | 
15.9 µg/mL (≈ 48.4 µM) |  | COc1c2c(cc3occc13)OC1(CCCCC1)c1snnc1-2 |  |  | 
20.8 µg/mL (≈ 62.4 µM) |  | COc1c2c(c(OC)c3occc13)OC(C)(C)C/C2=N\NC(N)=O |  |  | 
14 µg/mL (≈ 40.8 µM) |  | COc1c2c(cc3occc13)OC1(CCCCC1)C/C2=N\NC(N)=O |  |  | 
